Experimental data: ChEMBL document CHEMBL2157993, “Urea-based inhibitors of Trypanosoma brucei methionyl-tRNA synthetase: selectivity and in vivo characterization” (J Med Chem, 2012)
The source made the active and inactive calls. The calls are words filed in the database; no cut-off is given here.

Tests used:
[1] = system: Trypanosoma brucei; assay: Binding affinity to Trypanosoma brucei MetRS at 100 uM by thermal shift assay
How it was run: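 Thermal shift (ΔTm) read-out with T. brucei MetRS at 0.4 mg/ml and 5% DMSO; otherwise per an earlier protocol. The test agent was at the single concentration in the curator's line. Repeated three times independently.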

[2] = Inhibition of Trypanosoma brucei MetRS aminoacylation activity assessed as reduction in [3H]methionine incorporation into Escherichia coli tRNA pre-incubated for 15 mins before tRNA addition and measured after 120 mins by scintillation counting
How it was run: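 Recombinant enzyme at 10 nM, preincubated 15 min with 12-point two-fold inhibitor dilutions in 25 mM HEPES pH 7.9, 10 mM MgCl2, 50 mM KCl, spermine, BSA, DTT, 1% DMSO and pyrophosphatase. Reaction started with 400 μg/mL E. coli tRNA, 0.1 mM ATP and 250 nM [3H]methionine, run 120 min at room temperature. TCA-precipitated and filtered for scintillation counting. Quadruplicate, with IC50 by sigmoidal fit.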

[3] = Selectivity ratio of IC50 for human MetRS to IC50 for Trypanosoma brucei MetRS
How it was run: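 Ratio of the human mitochondrial MetRS IC50 to the T. brucei MetRS IC50, each from a [3H]methionine aminoacylation assay.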

[4] = system: Trypanosoma brucei brucei; assay: Growth inhibition of Trypanosoma brucei brucei 427 blood stream forms after 48 hrs by alamar blue assay; type: functional, organism-based; conditions: Trypanosoma brucei, 427, 48 h
How it was run: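 Strain 427 bloodstream forms cultured in HMI-9 with 10% FBS at 37°C, 5% CO2. Triplicate wells seeded at 5×10^4 trypomastigotes with serial compound dilutions from 20 mM DMSO stocks. AlamarBlue read-out at 48 h, with pentamidine as the positive control.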

[5] = system: HepG2; assay: Cytotoxicity against human HepG2 cells incubated for 48 hrs by alamar blue assay; type: cell-based; conditions: HepG2, 48 h
How it was run: (§1)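 […] cells in RPMI or HepG2 cells in DMEM/F-12, each with 10% serum, seeded at 5×10^3 per well. Exposed to serial compound dilutions for 48 h.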

[6] = Permeability across MDCK2-MDR1 cells expressing MDR1 at 3 uM in absence of 2 uM P-gp inhibitor Elacridal by mass spectroscopy; type: ADME, cell-based, Canis lupus familiaris; conditions: dog, mdck-ii
How it was run: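 MDR1-MDCKII cells seeded on Transwell inserts and assayed 3 days later at 37°C in HBSS with glucose and HEPES. Monolayers preincubated about 30 min with or without 2 μM elacridar, then given compound at 3 μM final (apical). After 60 min shaking, both chambers were sampled for MS. Integrity checked by Lucifer Yellow and TEER. Triplicate. Papp(A-B) and AQ calculated.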

[7] = system: Mus musculus; assay: (§2) Cmax in mouse at 50 mg/kg, po administered as single dose measured over 6 hrs by MS/MS method; type: ADME, organism-based; set-up: dose 50 mg/kg, route oral; conditions: in vivo, 6 h
How it was run: (§3)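 Mice, three per group, given one oral dose of 50 mg/kg in 5% DMSO, 3% EtOH, 7% Tween 80 in saline. Tail-snip blood taken at 0.5, 1, 2, 3, 4 and 6 h. Plasma extracted with acetonitrile and quantified by LC-MS/MS.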

[8] = Tmax in mouse at 50 mg/kg, po administered as single dose measured over 6 hrs by MS/MS method; type: ADME, organism-based; set-up: dose 50 mg/kg, route oral; conditions: in vivo; how it was run: as §3
[9] = system: Mus musculus; assay: (§4) Half life in mouse at 50 mg/kg, po administered as single dose measured over 6 hrs by MS/MS method; type: ADME, organism-based; set-up: dose 50 mg/kg, route oral; conditions: in vivo, 6 h; how it was run: as §3
[10] = system: Mus musculus; assay: (§5) AUC in mouse at 50 mg/kg, po administered as single dose measured over 6 hrs by MS/MS method; type: ADME, organism-based, Plasma; set-up: time < 6 hr, dose 50 mg/kg, route oral; conditions: in vivo, 6 h; how it was run: as §3
[11] = system: Trypanosoma brucei rhodesiense; assay: Antiparasitic activity against Trypanosoma brucei rhodesiense STIB900 infected in Swiss Webster mouse assessed as reduction in parasitemia at 50 mg/kg, po dosed 24 hrs post infection every 12 hrs for 4 days measured 48 hrs post infection by microscopy; type: functional; set-up: scale not given: the % may be the effect or the level left
How it was run: (§6)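 Female Swiss Webster (CFW) mice, 6-8 weeks old, five per group. Each infected IP at time 0 with 1×10^4 bloodstream-form STIB900 in 0.2 ml. Compound in 5% DMSO, 3% EtOH, 7% Tween 80 in saline, given by oral gavage (0.2 mL). Vehicle-only group dosed alongside. Parasitemia read daily by wet-mount microscopy of tail blood. Unpaired t-tests per day.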

[12] = system: Trypanosoma brucei rhodesiense; assay: Antiparasitic activity against Trypanosoma brucei rhodesiense STIB900 blood stream forms incubated for 48 hrs by alamar blue assay; type: functional, organism-based; conditions: STIB900, 48 h
[13] = system: Mus musculus; assay: Toxicity in Trypanosoma brucei rhodesiense STIB900 infected Swiss Webster mouse at 50 mg/kg, po dosed 24 hrs post infection every 12 hrs for 4 days; type: organism-based; set-up: dose 50 mg/kg, route oral; conditions: in vivo
[14] = target: ATP-dependent translocase ABCB1 (Homo sapiens, UniProt P08183); assay: Binding affinity to MDR1 expressed in MDCK2 cells assessed as absorptive quotient at 3 uM in absence of 2 uM by mass spectroscopy; type: ADME, cell-based; conditions: dog, mdck-ii
How it was run: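 Monolayers preincubated about 30 min with or without 2 μM elacridar, then given compound at 3 μM final (apical). After 60 min shaking, both chambers were sampled for MS. Integrity checked by Lucifer Yellow and TEER. Triplicate. Papp(A-B) and AQ calculated.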

[15] = system: Mus musculus; assay: Time duration for plasma concentration staying above IC50 in Trypanosoma brucei rhodesiense STIB900 infected Swiss Webster mouse at 50 mg/kg, po dosed 24 hrs post infection every 12 hrs for 4 days
[16] = system: Trypanosoma brucei; assay: Inhibition of protein synthesis in Trypanosoma brucei assessed as reduction in [3H]L-histidine incorporation into proteins incubated for 4 hrs by scintillation counting; type: functional, organism-based
[17] = Selectivity index, ratio of EC50 for human CRL8155 cells to EC50 for Trypanosoma brucei brucei 427; type: toxicity; conditions: read-out: Ratio EC50
[18] = Selectivity index, ratio of EC50 for human HepG2 cells to EC50 for Trypanosoma brucei brucei 427; type: toxicity, cell-based; conditions: read-out: Ratio EC50
[19] = system: Trypanosoma brucei rhodesiense; assay: Antiparasitic activity against Trypanosoma brucei rhodesiense STIB900 infected in Swiss Webster mouse assessed as reduction in parasitemia at 50 mg/kg, po dosed 24 hrs post infection every 12 hrs for 4 days measured 72 hrs post infection by microscopy; type: functional; set-up: scale not given: the % may be the effect or the level left; how it was run: as §6
[20] = system: Trypanosoma brucei rhodesiense; assay: Antiparasitic activity against Trypanosoma brucei rhodesiense STIB900 infected in Swiss Webster mouse assessed as reduction in parasitemia at 50 mg/kg, po dosed 24 hrs post infection every 12 hrs for 4 days measured 96 hrs post infection by microscopy; type: functional; set-up: scale not given: the % may be the effect or the level left; how it was run: as §6
[21] = system: Trypanosoma brucei rhodesiense; assay: Antiparasitic activity against Trypanosoma brucei rhodesiense STIB900 infected in Swiss Webster mouse assessed as reduction in parasitemia at 50 mg/kg, po dosed 24 hrs post infection every 12 hrs for 4 days measured 120 hrs post infection by microscopy; type: functional, organism-based; set-up: dose 50 mg/kg
[22] = Cytotoxicity against human CRL8155 cells incubated for 48 hrs by alamar blue assay; type: cell-based; conditions: CRL8155, 48 h; how it was run: as §1
[23] = as §2; type: ADME, organism-based; set-up: dose 50 mg/kg, route oral; conditions: in vivo; how it was run: as §3
[24] = as §4; type: ADME, organism-based; set-up: dose 50 mg/kg, route oral; conditions: in vivo; how it was run: as §3
[25] = as §5; type: ADME, organism-based, Plasma; set-up: time < 6 hr, dose 50 mg/kg, route oral; conditions: plasma; how it was run: as §3
[26] = Drug level in Swiss Webster mouse brain at 5 mg/kg, ip after 60 mins by MS/MS method; type: ADME, organism-based; set-up: dose 5 mg/kg, route intraperitoneal; conditions: read-out: Drug uptake
How it was run: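 Female Swiss Webster mice, 6-8 weeks old, three per compound, given 5 mg/kg IP in 5% DMSO/3% EtOH/7% Tween 80 saline. Killed at 1 h. Plasma and homogenised brain extracted with acetonitrile containing an extraction standard, with spiked blank brains used for standardisation. Quantified by LC-MS/MS.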

Sequence of ATP-dependent translocase ABCB1 (P08183 whole entry): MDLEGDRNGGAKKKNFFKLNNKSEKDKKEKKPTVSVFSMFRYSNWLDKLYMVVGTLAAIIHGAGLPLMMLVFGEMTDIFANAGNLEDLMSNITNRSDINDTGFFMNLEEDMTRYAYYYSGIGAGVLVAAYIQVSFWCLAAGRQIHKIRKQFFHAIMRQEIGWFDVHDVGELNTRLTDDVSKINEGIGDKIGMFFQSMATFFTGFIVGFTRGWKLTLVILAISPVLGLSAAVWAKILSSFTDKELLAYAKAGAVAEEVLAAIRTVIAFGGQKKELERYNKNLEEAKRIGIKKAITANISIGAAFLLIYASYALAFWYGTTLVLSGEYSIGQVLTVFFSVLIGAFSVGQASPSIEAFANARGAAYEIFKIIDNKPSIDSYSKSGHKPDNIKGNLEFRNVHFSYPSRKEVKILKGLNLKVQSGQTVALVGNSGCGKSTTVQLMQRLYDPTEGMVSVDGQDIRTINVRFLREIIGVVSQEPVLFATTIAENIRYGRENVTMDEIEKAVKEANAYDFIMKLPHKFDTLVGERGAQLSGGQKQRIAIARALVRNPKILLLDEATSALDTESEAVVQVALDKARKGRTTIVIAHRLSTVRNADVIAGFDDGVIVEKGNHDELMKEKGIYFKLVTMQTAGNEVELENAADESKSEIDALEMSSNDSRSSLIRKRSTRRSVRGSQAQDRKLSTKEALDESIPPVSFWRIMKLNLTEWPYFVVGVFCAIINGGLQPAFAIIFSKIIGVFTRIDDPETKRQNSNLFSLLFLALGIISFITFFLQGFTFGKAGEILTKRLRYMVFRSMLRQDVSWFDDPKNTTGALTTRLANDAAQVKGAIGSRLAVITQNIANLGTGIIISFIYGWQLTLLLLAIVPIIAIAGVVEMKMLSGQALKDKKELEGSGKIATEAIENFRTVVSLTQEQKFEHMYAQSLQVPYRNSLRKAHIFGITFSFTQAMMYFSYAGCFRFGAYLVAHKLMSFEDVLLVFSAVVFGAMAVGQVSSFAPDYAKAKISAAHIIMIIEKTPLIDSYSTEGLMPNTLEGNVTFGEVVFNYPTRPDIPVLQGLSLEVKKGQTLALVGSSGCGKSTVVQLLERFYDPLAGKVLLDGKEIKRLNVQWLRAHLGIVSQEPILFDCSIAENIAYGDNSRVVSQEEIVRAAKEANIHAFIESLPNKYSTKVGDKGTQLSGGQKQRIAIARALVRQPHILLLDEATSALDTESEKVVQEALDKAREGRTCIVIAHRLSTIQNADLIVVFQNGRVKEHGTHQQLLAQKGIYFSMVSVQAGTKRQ

O=C(NCCCNCc1cc(Cl)cc(Cl)c1)Nc1ccsc1
ΔTm [1]: 8.3 °C | IC50 [2]: 28 nM | Ratio IC50 [3]: 155 | EC50 [4]: 220 nM | EC50 [5]: 13000 nM | Papp [6]: 17.2 ×10⁻⁶ cm/s | Cmax [7]: 3700 nM | Tmax [8]: 30 min | t1/2 [9]: 63 min | AUC [10]: 464 µM·min | Activity [11]: 94% | EC50 [12]: 420 nM | Activity [13]: Non-toxic | AQ [14]: 0.42 | Time [15]: <6 h | inhibition [16]: Dose-dependent effect | selectivity ratio [17]: 55 | selectivity ratio [18]: 59 | Activity [19]: 80% | Activity [20]: 63% | Activity [21]: inactive

N=C(NCCCNCc1cc(Cl)cc(Cl)c1)Nc1ccccc1
ΔTm [1]: 4.5 °C

COc1cc(Cl)cc(CNCCCNC(=O)Nc2ccsc2)c1
ΔTm [1]: 7.9 °C | IC50 [2]: 19 nM | Ratio IC50 [3]: 347 | EC50 [4]: 150 nM | EC50 [22]: 22000 nM | Papp [6]: 9.7 ×10⁻⁶ cm/s | Cmax [23]: 1290 nM | Tmax [8]: 30 min | half-life [24]: 82 min | AUC at 6 h [25]: 2.68 µM·h | AQ [14]: 0.53 | selectivity ratio [17]: 147 | selectivity ratio [18]: 147

CCOc1ccc(CNCCCNC(=O)Nc2ccccc2)cc1
ΔTm [1]: 0.5 °C

O=C(NCCCNCc1ccccc1)Nc1ccccc1
ΔTm [1]: 1.3 °C

O=C(NCCCNCc1cc(Cl)cc(Cl)c1)Nc1cccc(O)c1
ΔTm [1]: 7.7 °C | IC50 [2]: 29 nM | Ratio IC50 [3]: 187 | EC50 [4]: 170 nM | EC50 [22]: 12000 nM | Papp [6]: 2.9 ×10⁻⁶ cm/s | AQ [14]: 0.62

O=C(NCCCNCc1cc(Cl)cc(Cl)c1)Nc1ccccc1F
ΔTm [1]: 7.3 °C

O=C(NCCCNCc1cc(Cl)cc(Cl)c1)Nc1ccc(O)cc1
ΔTm [1]: 5.8 °C

O=C(NCCCNCc1cc(Cl)cc(Cl)c1)Nc1ccccc1O
ΔTm [1]: 8.4 °C | IC50 [2]: 39 nM | Ratio IC50 [3]: 95 | EC50 [4]: 210 nM | EC50 [5]: > 20000 nM

O=C(NCCCNCc1cc(Cl)cc(Cl)c1)Nc1cccc(Cl)c1
ΔTm [1]: 5.2 °C

O=C(NCCCNCc1cc(Cl)cc(Cl)c1)Nc1cccs1
ΔTm [1]: 7.6 °C | IC50 [2]: 64 nM | Ratio IC50 [3]: 48 | EC50 [4]: 350 nM | EC50 [5]: 14500 nM

O=C(NCCCNCc1cc(Cl)cc(Cl)c1)Nc1cccc(F)c1
ΔTm [1]: 7.7 °C | IC50 [2]: 110 nM | Ratio IC50 [3]: 39 | EC50 [4]: 757 nM | EC50 [5]: 17900 nM

NCCCC(N)(C(=O)O)C(F)F (configuration not stated)
inhibition [16]: inactive

O=C(NCCCNCc1cc(Cl)cc(Cl)c1)Nc1ccc(Cl)cc1
ΔTm [1]: 5.7 °C

O=C(NCCCNCc1cc(Cl)cc(Cl)c1)Nc1cccnc1
ΔTm [1]: 7.1 °C

Oc1cc(NCCCNCc2cc(Cl)cc(Cl)c2)nc2ccccc12
Papp [6]: 2.9 ×10⁻⁶ cm/s | concentration at 1 h [26]: < 3 nM | AQ [14]: 0.36 | inhibition [16]: Dose-dependent effect | selectivity ratio [17]: 27 | selectivity ratio [18]: 27

Nc1ccccc1NC(=O)NCCCNCc1cc(Cl)cc(Cl)c1
ΔTm [1]: 4.7 °C
